Data on 97 molecules can be found in ChEMBL document CHEMBL4513216, “Probing the Open Global Health Chemical Diversity Library for Multistage-Active Starting Points for Next-Generation Antimalarials” (ACS Infect Dis, 2020).

A short description of the data set: Toxicity liver stage against HepG2, at 10uM. It counts as cell-based. Set-up: test concentration 10 uM, cell line HepG2-A16-CD81EGFP. Particulars: human, HepG2-A16-CD81EGFP cells; read-out: INHIBITION
The gist of the method:
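Uninfected HepG2-A16-CD81EGFP cells, 3 × 10^3 per well, 1536-well, plated on prespotted compound at 10 μM final, parasite-free screening media added to match infected plates; puromycin 10 μM positive, DMSO 0.5% negative; run in parallel with 48 h PbLuc assay at 37 °C, 5% CO2; viability by CellTiter-Glo luminescence, normalized to controls.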
As to `COC(=O)N1CC[C@@]2(O)CCCC[C@H]2[C@@H]1c1ccc2c(c1)OCO2`, the cytotoxicity at 10 µM is 2.91%.
For the molecule `Cc1ccc(S(=O)(=O)c2ncccc2CN2CCCC2)cc1`, the cytotoxicity at 10 µM was -49.4%.
Turning to `Cc1noc(C)c1S(=O)(=O)NCC(O)c1ccc2c(c1)CCO2` (configuration not stated), the cytotoxicity at 10 µM was 0.407%.
Consider `COc1ccc(C(=O)N2CCO[C@H]3[C@H](OCC4CC4)CC[C@@H]32)cc1F`, for which the cytotoxicity at 10 µM came to 18.2%.
As for `CN(C)CCNC(=O)c1nc2c(o1)CN(c1ncccn1)C2`, the figure is -0.603%; as for `O=C1[C@H]2CN(c3ncc(F)cn3)C[C@H]2CN1CC1CC1`, 6.19%.
As for `Cc1nnc([C@@H]2CCO[C@@H]3CCN(C(=O)Cc4ccsc4)C[C@@H]32)o1`, the cytotoxicity at 10 µM came to 9.43%.
As for `Cc1ccc(C(=O)N2CCN3C[C@H](Oc4cncnc4)C[C@H]3C2)cn1`, the figure is 5.01%; as for `Cc1noc(C)c1CN1CC2(CCN(C(=O)c3cccn3C)C2)CC1=O` (configuration not stated), 6.53%.
As for `CCc1ccc(C(=O)N2CC(C(=O)NC(C)C)C3(CCOCC3)C2)cc1` (configuration not stated), the cytotoxicity at 10 µM came to 3.65%.
As for `CCOC(=O)C1CCN(C(=O)c2cc(F)ccc2-n2cnnn2)CC1`, the figure is -0.121%; as for `CCN1CCCC(O)(CN(C)Cc2c(C)nn(C)c2C)C1` (configuration not stated), 4.95%.
To `COCCNC(=O)C(C)n1nc(-c2ccco2)cc(N)c1=O` (configuration not stated) belongs 2.62%; to `Cc1noc(-c2cnc(NCC3CCCO3)nc2-c2ccco2)c1C` (configuration not stated), 7.74%; to `COCC(=O)N1CCCC(c2nc(N(C)C)ncc2-c2ccccc2)C1` (configuration not stated), 6.1%.
To `Cc1nccn1CC1CCCN(S(=O)(=O)c2cnn(C)c2)C1` (configuration not stated) belongs 8.58%; to `CC(=O)N1CCc2nnc(C3CCCCN3CC3CCCCC3)n2CC1` (configuration not stated), 10.2%; to `Cc1nccc(N2CCCC(C)(C(=O)NC3CCCC3)C2)n1` (configuration not stated), -18.6%.
As to `CN1CCN(C(=O)C2CCCN(c3cccnn3)C2)CC1` (configuration not stated), the cytotoxicity at 10 µM was -10.8%.
On to `Cc1cccc(CN2CCC(C3Nc4ccccc4S(=O)(=O)N3)CC2)n1` (configuration not stated), for which the cytotoxicity at 10 µM is -18.9%.
To `CC(C)N1CCC(c2nccnc2Nc2ncccn2)CC1` belongs -23.7%; to `CC(=O)N1CCCC(c2ccnc(Nc3cnccn3)n2)C1` (configuration not stated), -12.5%; to `CNC(=O)C1(c2cnccn2)CCCN1C(=O)c1ccccn1` (configuration not stated), 10.1%.
Consider `C=Cn1ncc(CN2C[C@@H]3C[C@@H](O)CN3C[C@@H]2Cc2ccccc2)c1C`, for which the cytotoxicity at 10 µM is 4.02%.
To `Cn1ccc(C(=O)N2CCC(Cc3cccc4ncccc34)CC2)n1` belongs -3.17%.
As for `CC(=O)N1Cc2ccccc2CC2(CCCCN2C)C1` (configuration not stated), the cytotoxicity at 10 µM was found to be 3.87%.
To `O=C(Nc1c(N2CCCC2)cccc1N1CCCC1)c1cnsn1` belongs -43%.
As for `CC(O)CCN(C)C(=O)Nc1cc(F)cc(Br)c1` (configuration not stated), the figure is 4.12%; as for `O=C(Nc1cc(C(F)(F)F)c[nH]c1=O)C1CCCNC1` (configuration not stated), 5.15%.
As for `CCN(Cc1nccn1C)C1CCN(c2ccccc2)C1=O` (configuration not stated), the figure is 4.19%; as for `Cc1nnc(NC(=O)NCc2ccc(C)n2C)s1`, -2.08%; as for `CC(C)c1nccn1CC1CCCN1Cc1nc2ccccc2n1C` (configuration not stated), -43.9%.
For the molecule `CCc1c(NCc2cccnc2)cnn1CC(C)C`, the cytotoxicity at 10 µM was -0.625%.
Turning to `CCC(CNC(=O)Cn1ccnc1)Oc1cccc(F)c1` (configuration not stated), the cytotoxicity at 10 µM is -45.8%.
To `Cc1cc(C)c(CNC(=O)NCCc2cccnc2)c(=O)[nH]1` belongs -53.3%; to `Cn1cccc(NC(=O)NCc2cccc(CO)c2)c1=O`, -55.5%; to `Cc1cc(C)n(CC(C)CNC(=O)NCc2c(C)cc(C)[nH]c2=O)n1` (configuration not stated), -7.86%.
`C=C(C)CN1CCC(NC(=O)Nc2ccc(F)c(C(N)=O)c2)CC1`: the cytotoxicity at 10 µM was -6.08%.
As to `COCCN1CCC(CNC(=O)Nc2ccc(-c3ccccc3)cc2)C1` (configuration not stated), the cytotoxicity at 10 µM was -15.2%.
To `Cc1occc1C(=O)NCC(=O)NCCOc1ccc2c(c1)CCC2` belongs -2.83%; to `Cc1cnn(CC2CCCN2Cc2cc(=O)n3cc(C)ccc3n2)c1` (configuration not stated), -10.9%.
With `COc1ccc(N)c(N2CCN(C(C)=O)CC2)n1`, the cytotoxicity at 10 µM is -6.22%.
As for `Cc1cc(NC(=O)CN(C)CC2CCCN2c2cccnn2)n(C)n1` (configuration not stated), the figure is 7.85%; as for `Clc1ccc2oc(C3CCN(Cc4nc(C5CC5)no4)CC3)nc2c1`, -5.15%; as for `Cc1ccc(CN(C)C(=O)CN2CCCC2Cn2cncn2)cc1` (configuration not stated), 7.84%.
Regarding `CN(C)C(=O)C1CCCN1CCCNC(=O)c1ccccc1Cl` (configuration not stated), the cytotoxicity at 10 µM was -8.27%.
To `Cn1cnnc1-c1ccnc(NCc2ccc3c(c2)OCCO3)c1` belongs -11%.
For `CNC(=O)Cc1ccccc1NC(=O)C1CCCC1`, the cytotoxicity at 10 µM worked out at 31.1%.
To `Cc1c(C(=O)NC2(C#N)CCSC2)nnn1-c1ccccc1Cl` (configuration not stated) belongs -5.34%; to `COCCOc1ncccc1C(=O)Nc1c(C)cnn1CC1CC1`, 3.36%; to `O=C(Nc1ccc(-n2cccn2)cc1)N1CCC(O)C1` (configuration not stated), 19.9%.
To `CCC(C)Oc1cc(C(=O)Nc2nnc(C(C)C)[nH]2)ccn1` (configuration not stated) belongs -11.2%.
As for `CSc1ccsc1C(=O)NS(=O)(=O)c1ccc(F)cc1`, the figure is -3.91%.
As for `COC(=O)C1CCN(C(=O)Nc2cc(-n3cccc3)ccc2F)CC1`, the cytotoxicity at 10 µM was found to be 5.44%.
To `CCc1nc(CCNc2ccc(S(N)(=O)=O)cc2C#N)cs1` belongs -54.6%; to `Cc1nc(-c2ccc(Cl)s2)sc1C(=O)O`, 7.51%.
To `N#Cc1ccc(N2CCCN(CC(=O)N3CCOCC3)CC2)cc1` belongs 6.62%.
As for `COCCN1CCC(CNC(=O)C2(C#N)CCCC2)CC1`, the figure is 6.93%.
`COC1CCC(N(C)c2ccnc(N(C)C)n2)CC1` (configuration not stated): the cytotoxicity at 10 µM is -13.6%.
To `CN(C1CCCC1)C(C)(C)C(=O)NCCS(C)(=O)=O` belongs -49.7%; to `CCN(CC(=O)NC(C)C)S(=O)(=O)N1CCC(C)C1` (configuration not stated), -3.26%; to `COCC(NC(=O)c1cc[nH]n1)c1cccc(C(F)(F)F)c1` (configuration not stated), -10.7%.
As to `CCOCC1CN(C(=O)Cc2ccccn2)Cc2c1cnn2CC` (configuration not stated), the cytotoxicity at 10 µM is -69.3%.
As for `CNc1ncc(-c2ccnn2C2CCN(C(C)=O)CC2)cn1`, the figure is 0.581%; as for `Cc1nn(C)c(C)c1CN(C)c1nc(C2CCCC2)nc2c1cnn2C`, 27.9%; as for `Cn1ccnc1C1CCCN(C(=O)c2ccncc2F)C1` (configuration not stated), 3.18%.
To `Cc1nc(CC(=O)NCCN2CCC(c3ccccc3C)C2)cs1` (configuration not stated) belongs -40%.
For `COc1ccc(NC(=O)c2cccc(CN3CCCC3C)c2)cc1OC` (configuration not stated), the cytotoxicity at 10 µM is 0.636%.
In the case of `Nc1ncccc1CN1C[C@H]2OC(=O)N(Cc3ccccn3)[C@H]2C1`, the cytotoxicity at 10 µM is 13.9%.
To `CC(C)n1ccnc1C1CCN(Cc2ccc(C(F)(F)F)c(F)c2)CC1` belongs -7.43%.
For `Cc1nccn1CCC(=O)N1CCC2(CCC(=O)N(CC3CC3)C2)CC1`, the cytotoxicity at 10 µM was -8.46%.
Regarding `CSc1nc(O)c(Cc2ccccc2)c(=O)n1-c1ccccc1`, the cytotoxicity at 10 µM was -6.24%.
For `COc1cc(Cl)cc(C(=O)N2CCC3(CCCNC3)C2)c1` (configuration not stated), the cytotoxicity at 10 µM is -7%.
For `N#Cc1nccnc1N1CCC(C(O)c2cccs2)CC1` (configuration not stated), the cytotoxicity at 10 µM was -38%.
To `C=C(C)COc1cccc(C(=O)N(C)C(C)c2ccncn2)c1` (configuration not stated) belongs -50%.
Turning to `O=C(O)c1cccnc1CN1CCOc2ccccc2C1`, the cytotoxicity at 10 µM worked out at 7.66%.
Consider `Cc1ccnc(CC(C)N(C)Cc2ccc3c(c2)CCO3)c1` (configuration not stated), for which the cytotoxicity at 10 µM stood at 1.63%.
As for `Cc1nc(NCc2ccc(C)o2)cc(C2CCNCC2)n1`, the cytotoxicity at 10 µM is 4.52%.
As to `CN1CC2(CCCN(Cc3cccc(Oc4ccccc4)c3)C2)OC1=O` (configuration not stated), the cytotoxicity at 10 µM was 5.09%.
Turning to `N#CCCn1nc(C(F)(F)F)c2c1CCCC2`, the cytotoxicity at 10 µM was -11.9%.
To `Cc1cnn(CC2CCCCN2C(=O)c2ccc(NC3CC3)nc2)c1` (configuration not stated) belongs -11.9%; to `COc1ccc(F)cc1C(=O)N1CCCC(n2nc(C)nc2C)C1` (configuration not stated), 3.05%; to `O=C(Cc1cn2ccsc2n1)N1CCCC(n2cncn2)C1` (configuration not stated), -5.97%.
On to `N#Cc1ccc(C(=O)NCCCNc2ccc(C(F)(F)F)cn2)cc1`, for which the cytotoxicity at 10 µM is -4.53%.
To `Cc1ccc(CC(=O)N2CCN(CC(O)c3ccccc3)CC2)cn1` (configuration not stated) belongs -10.9%; to `COCCN1CCCN(C(=O)NC(C)Cn2cccn2)CC1` (configuration not stated), -9.39%; to `Cc1cc(C)n(CCCn2cncc2-c2ccc3c(c2)CC(C)N3C)n1` (configuration not stated), 0.94%.
To `Cc1csc(C(Cc2ccsc2)NC(=O)CN(C)Cc2cccnc2)n1` (configuration not stated) belongs 0.471%.
As for `Cc1cnnn1Cc1nnn2c1CN(Cc1ccccn1)CCC2`, the figure is 9.73%; as for `COCc1cnc2n1CCN(C1CCC1)C2C` (configuration not stated), 4.77%; as for `CCOC(=O)C1(Cc2ccccc2-c2ccccc2OC)CCNCC1`, -1.47%.
For the molecule `CN1C(=O)CC(c2cnn(C)c2)C12CCN(C(=O)c1ccncc1)CC2` (configuration not stated), the cytotoxicity at 10 µM is -84.4%.
To `Cc1ccc(N2C[C@H](C(=O)NCC3CC3)[C@@H]3CCO[C@@H]3C2)nn1` belongs -67.6%; to `Fc1ccc(CN2CCC3(CC2)CCN(Cc2nccs2)CC3)cc1`, 4.92%.
For the molecule `Cc1nc[nH]c1CN1C[C@@H]2OCCN(c3ncccn3)[C@@H]2C1`, the cytotoxicity at 10 µM was -70.4%.
In the case of `CC(=O)NCC(=O)N1CCn2cc(CN(C)Cc3ccco3)nc2C1`, the cytotoxicity at 10 µM was 4.81%.
`Cc1ccc(N2CC[C@H](OCC3CC3)[C@@H]2Cc2cccnc2)nn1`: the cytotoxicity at 10 µM came to 1.13%.
